This is a sample that favours compounds with a hit; in the whole collection about 2.4% have one here.
NPY-Y2 antag = blocks the human neuropeptide Y Y2 receptor. P49146. NPY-Y2 expressing cells, antagonist mode. inhibition, % at 2.7 µM. hit rate 0.99% among 140,000; in the data active means inhibition above about 17%
NPY1 pot ag = potentiates or activates human NPY-Y1 receptor; P25929; NPY-Y1 expressing cells, potentiator/agonist activation; activation, % at 3.6 µM; hit rate 0.37% among 220,000; AID 1304; in the data active means activation above about 33%, passing the limit was not always enough;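 further: cells stimulated with NPY at EC10 then isoproterenol at EC100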
S1P4 ag = human S1P4 receptor agonism. hit rate 0.35% among 220,000. S1P4-expressing cell line, agonist reporter assay. activation, % at 4.98 µM. O95977; in the data active means activation above about 11%
Target sequence (O95977 whole entry, looked up): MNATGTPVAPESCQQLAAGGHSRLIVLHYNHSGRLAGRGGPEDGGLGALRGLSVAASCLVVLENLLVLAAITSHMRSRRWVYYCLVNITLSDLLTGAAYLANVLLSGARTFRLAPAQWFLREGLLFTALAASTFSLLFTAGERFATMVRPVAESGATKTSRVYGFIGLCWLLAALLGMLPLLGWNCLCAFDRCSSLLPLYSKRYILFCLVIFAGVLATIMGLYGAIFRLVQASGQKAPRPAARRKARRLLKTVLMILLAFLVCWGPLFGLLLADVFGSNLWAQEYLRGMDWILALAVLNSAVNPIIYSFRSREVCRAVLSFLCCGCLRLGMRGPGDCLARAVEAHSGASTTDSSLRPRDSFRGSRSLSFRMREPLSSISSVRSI
NPY-Y2 PAM-ag = potentiates or activates human NPY-Y2 receptor; P49146; cells expressing NPY-Y2, potentiator/agonist read-out; activation, % at 3.6 µM; hit rate 0.45% among 220,000; AID 1359; in the data active means activation above about 27%;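 further: cells stimulated with NPY near EC25 plus isoproterenol at EC100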
S1P4 antagonist = blocks the human S1P4 receptor; hit rate 0.26% among 220,000; O95977; inhibition, % at 4.98 µM; S1P4-expressing cells, antagonist mode, reporter read-out; in the data active means inhibition above about 29%
NPY Y1 blocker = antagonists of human neuropeptide Y receptor Y1; P25929; HEK293-CNG Y1 cells, membrane potential fluorescence; NPY at EC95, then isoproterenol; inhibition, % at 3.6 µM; hit rate 1% among 200,000; AID 1040;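 active means inhibition above the campaign mean inhibition of all tested compounds plus 3 SD, cut at about 20% in these data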
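Test system: HEK293 cells co-expressing NPY Y1 receptor and cyclic-nucleotide gated channel; Also added: NPY (25 nM), isoproterenol (1 µM), Ro 20-1724 (25 µM); Compound dosing: one concentration, 3.6 µM, in 0.4% DMSO; Timing: dye 3 h, compound 60 min room temperature, stimulation 45 min; Technique: Membrane-potential fluorescent dye readout.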
Large screens that a line does not name were inactive.

CN(c1ccccc1C(=O)NC1CC2CCC1C2)S(=O)(=O)c1ccccc1 (configuration not stated)	none
CC1CN(C(=O)c2ccccc2Sc2ccccc2C#N)CC(C)O1 (configuration not stated)	none
CCC(C)NC(=O)CCC(=O)Nc1ccc2nc(N3CCOCC3)cc(C)c2c1 (configuration not stated)	NPY1 pot ag 84, NPY-Y2 PAM-ag 93
Cc1cccc(-n2c(O)c(C=NCCCN3CCOCC3)c3ccccc3c2=O)c1	none
Nc1nc(-c2ccc3c(c2)OCCO3)cs1	NPY Y1 blocker 20
COCCNC(=O)c1onc(CSc2cc(C)ccc2C)c1C(=O)O	none
CCOc1ccc(C(=O)Oc2ccc(NC(C)=O)cc2)cc1	none (no result: NPY-Y2 antag)
CCOC(=O)CSc1nc2c(sc(=S)n2Cc2ccco2)c(=O)n1-c1ccccc1	NPY-Y2 antag 36, NPY Y1 blocker 60
CCN(CC)S(=O)(=O)c1ccc2[nH]cc(C(=O)NCCN3CCCCC3C)c(=O)c2c1 (configuration not stated)	none
Cc1oc(-c2cccc(Cl)c2)nc1CN1CCC(C(=O)NCCCN2CCCC2=O)CC1	none
Cc1ccc(NC(=O)CSc2nc3ccccc3c(=O)n2CCCN2CCCCC2)cc1C	NPY-Y2 antag 34, NPY Y1 blocker 38
Cc1cccc(NC(=O)CCC(=O)OCC(=O)c2ccc(Oc3ccc([N+](=O)[O-])cc3)cc2)c1	NPY1 pot ag 53, NPY-Y2 PAM-ag 47
Cc1ccc(S(=O)(=O)NCCNc2ccc([N+](=O)[O-])cc2C(F)(F)F)cc1	NPY-Y2 PAM-ag 35
COc1ccc(C)cc1NC(=O)COC(=O)C1CCN(C(=O)c2ccc(Cl)cc2)CC1	NPY1 pot ag 86, NPY-Y2 PAM-ag 90 (no result: NPY-Y2 antag)
CN(Cc1ccccc1)C(=O)COC(=O)CCNC(=O)c1ccccc1Cl	none (no result: NPY-Y2 antag)
CCN(Cc1ccccc1)C(c1ccccn1)c1nnnn1C(C)(C)CC (configuration not stated)	NPY-Y2 antag 26, NPY Y1 blocker 23
O=C1Nc2ccccc2OC1CC(=O)N1CCCC1 (configuration not stated)	none
Cc1cccc(CCNS(=O)(=O)c2ccc(S(=O)(=O)N3CCC(C)CC3)cc2)c1	NPY Y1 blocker 22
CC(=O)c1c(C)[nH]c(C(=O)CSc2nc3ccc(C)cc3[nH]2)c1C	none
COc1ccccc1C(=O)Nc1ccc(-c2nnn(CC(=O)N3CCN(C(=O)c4ccco4)CC3)n2)cc1	none (no result: NPY-Y2 antag)
Cc1ccc(S(=O)(=O)N2CC3CCCN3c3ccc(C(F)(F)F)cc32)cc1 (configuration not stated)	NPY-Y2 PAM-ag 28
CCCn1c2c(c(=N)c3c1CCC3)CCC2	none (no result: NPY-Y2 antag, NPY Y1 blocker)
COC(=O)c1c(NC(=O)CN2CCN(Cc3ccc4c(c3)OCO4)CC2)sc(C)c1C	NPY-Y2 antag 38, NPY Y1 blocker 48
CC1CCN(c2nc(CN3CCCCC3)nc3scc(-c4ccccc4)c23)CC1	NPY-Y2 antag 47, NPY Y1 blocker 41
Cc1ccc(Nc2nc(-c3ccc(O)c(O)c3)cs2)nc1	NPY1 pot ag 44, NPY-Y2 PAM-ag 51 (no result: NPY-Y2 antag)
CN(C)S(=O)(=O)c1ccc2nc(NC(=O)c3cccnc3)sc2c1	none
c1ccc(-c2nnc(CN3CCN(c4ccccc4)CC3)o2)cc1	none (no result: NPY-Y2 antag)
O=C(Nc1ccc(F)cc1F)N1CCCN(c2ccc(C(F)(F)F)cn2)CC1	none (no result: NPY-Y2 antag, NPY Y1 blocker)
COc1ccc(NC(=O)C(NC(C)=O)C(=O)NCc2ccccc2)cc1 (configuration not stated)	none
N#CC(C#N)=c1ccc2c(c1)NC1(CCCCC1)N=2	NPY1 pot ag 41, NPY-Y2 PAM-ag 44
Clc1ccc(CN2C3=NCCN3c3ccccc32)cc1Cl	NPY-Y2 antag 18, NPY Y1 blocker 39
CCc1noc(C)c1C(=O)Nc1nc(-c2cc(C)ccc2C)c(C)s1	none
Cc1cc(OCC(F)(F)C(F)(F)C(F)(F)C(F)(F)C(F)(F)C(F)F)nc(N)n1	NPY1 pot ag 62, NPY-Y2 PAM-ag 38
O=C(NC1CCCCCCC1)C1c2ccccc2C(=O)N1Cc1cccs1 (configuration not stated)	NPY-Y2 antag 31, NPY Y1 blocker 33
Clc1ccc(-n2c(SC/C=C/c3ccccc3)nnc2-c2cccnc2)cc1	NPY-Y2 antag 30, NPY Y1 blocker 23
Cc1cccc(-n2c(N)cc(=O)nc2SCC(=O)Nc2ccccc2)c1	none
CCOc1ccc(-n2c(SCc3ccc(C#N)cc3)nnc2-c2cccnc2)cc1	NPY-Y2 antag 26, NPY Y1 blocker 45
CCC(C)(C(=O)NC1CCCC1)N(Cc1cccs1)C(=O)Cc1cccs1 (configuration not stated)	NPY-Y2 antag 38, NPY Y1 blocker 37
COc1ccc(-c2noc(C(=O)NCc3ccccc3Cl)n2)cc1OC	NPY Y1 blocker 25 (no result: NPY-Y2 antag)
CCc1cc(C(=O)c2ccc(C)cc2)c(NC(=O)CCl)s1	NPY1 pot ag 42, NPY-Y2 PAM-ag 35
Cc1cc(SCC(=O)OCC(=O)NC(C)c2ccccc2)c(C)cc1Br (configuration not stated)	none
CCOC(=O)CSc1nc2c(sc(=S)n2-c2ccccc2OC)c(=O)n1Cc1ccco1	NPY-Y2 antag 27, NPY Y1 blocker 34
COc1cccc(CNC(=O)CCl)c1	none
CCC(C)NC(=O)CCC(=O)Nc1ccc2nc(N3CC(C)CC(C)C3)cc(C)c2c1 (configuration not stated)	none (no result: NPY-Y2 antag)
CC(C)(C)c1ccc(O)c(N=Cc2cc(Br)ccc2O)c1	none (no result: NPY-Y2 antag)
Cc1ccc(C(=O)C2C(c3cccs3)NC(=O)NC2(O)C(F)(F)F)cc1 (configuration not stated)	none
Cc1cc(C(=O)Nc2ccc(S(=O)(=O)Nc3onc(C)c3C)cc2)cs1	none
CCCN(CCC)CCCNC(=S)Nc1ccc2nc(N3CCCC3)cc(C)c2c1	NPY Y1 blocker 22 (no result: NPY-Y2 antag)
CN(c1ccccc1C(=O)NC1CCCCC1)S(=O)(=O)c1ccccc1	NPY Y1 blocker 20 (no result: NPY-Y2 antag)
CC1C(c2ccccc2)=NNc2nc3c(c(=O)n(C)c(=O)n3C)n21 (configuration not stated)	none (no result: NPY-Y2 antag, NPY Y1 blocker)
COc1cccc(OCC(O)CN2CCC(CN3C(=O)c4cccc5cccc(c45)C3=O)CC2)c1 (configuration not stated)	NPY1 pot ag 52, NPY-Y2 PAM-ag 43 (no result: NPY-Y2 antag)
O=S(=O)(c1ccc(F)cc1)N1CC2CCCN2c2ccc(C(F)(F)F)cc21 (configuration not stated)	NPY1 pot ag 64, NPY-Y2 PAM-ag 44
CCOc1ccccc1C(=O)N1CCN(c2cccc(Cl)c2)CC1	NPY-Y2 antag 17, NPY Y1 blocker 30

High-throughput results deposited in PubChem BioAssay by The Scripps Research Institute Molecular Screening Center.
